Key:
Muscle tissue [1] = assay: Biodistribution in muscle of nude mouse bearing human U87MG tumor at 197 +/- 16 uCi, iv after 30 mins; assay type: ADME, organism-based; settings: in vivo, 0.5 h
In short: (§1)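 Male nude Hsd-Athymic Nude-nu mice (10–12 weeks) with subcutaneous 293/KDR tumors (1.5–2 × 10⁶ cells, 7–21 days) or U87MG.wt EGFR tumors (1.5–4 × 10⁶ cells with 20% Matrigel, 4–20 days). The [¹¹C] tracer was given via the lateral tail vein in 10% ethanol/saline (1.1 ± 0.3 Ci/µmol; 225 ± 11 µL). At 30 or 60 min, blood was drawn from the orbital sinus and organs were excised, weighed and gamma-counted; results are %ID/g, n = 10–12.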

Zone of skin [2] = assay: Biodistribution in skin of nude mouse bearing human U87MG tumor at 197 +/- 16 uCi, iv after 30 mins; assay type: ADME, organism-based; settings: in vivo, 0.5 h; in short: as §1
Liver [3] = assay: Biodistribution in liver of nude mouse bearing human 293/KDR tumor at 197 +/- 16 uCi, iv after 30 mins; assay type: ADME, organism-based; settings: in vivo, 0.5 h; in short: as §1
[4] = Metabolic stability in mouse liver microsome assessed as intact compound at 2 to 3 mCi after 45 mins by RP-HPLC; assay type: ADME; settings: liver microsomes, read-out: Stability
In short: (§2)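 Tracer (2–3 mCi in 100 µL ethanol) was preincubated with 0.5 mg/mL mouse hepatic microsomes in PBS pH 7.4 at 37 °C for 5 min. Reactions were started with 0.25 mM NADPH and sampled at 0–60 min. Aliquots were loaded on a celite plug and eluted with ethanol, and intact tracer was measured by RP-HPLC.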

Blood [5] = assay: Biodistribution in blood of nude mouse bearing human U87MG tumor at 197 +/- 16 uCi, iv after 60 mins; assay type: ADME, organism-based; settings: in vivo, 1 h; in short: as §1
Kidney [6] = assay: Biodistribution in kidney of nude mouse bearing human 293/KDR tumor at 197 +/- 16 uCi, iv after 60 mins; assay type: ADME, organism-based; settings: in vivo, 1 h; in short: as §1
Zone of skin [7] = assay: Biodistribution in skin of nude mouse bearing human 293/KDR tumor at 197 +/- 16 uCi, iv after 30 mins; assay type: ADME, organism-based; settings: in vivo, 0.5 h; in short: as §1
Muscle tissue [8] = assay: Biodistribution in muscle of nude mouse bearing human 293/KDR tumor at 197 +/- 16 uCi, iv after 30 mins; assay type: ADME, organism-based; settings: in vivo, 0.5 h; in short: as §1
Zone of skin [9] = assay: Biodistribution in skin of nude mouse bearing human 293/KDR tumor at 197 +/- 16 uCi, iv after 60 mins; assay type: ADME, organism-based; settings: in vivo, 1 h; in short: as §1
Muscle tissue [10] = assay: Biodistribution in muscle of nude mouse bearing human 293/KDR tumor at 197 +/- 16 uCi, iv after 60 mins; assay type: ADME, organism-based; settings: in vivo, 1 h; in short: as §1
Liver [11] = assay: Biodistribution in liver of nude mouse bearing human 293/KDR tumor at 197 +/- 16 uCi, iv after 60 mins; assay type: ADME, organism-based; settings: in vivo, 1 h; in short: as §1
Blood [12] = assay: Metabolic stability in human blood assessed as residual radioactivity at 300 uCi after 60 mins by RP-HPLC; assay type: ADME, tissue-based; settings: 1 h
In short: (§3)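 Fresh human EDTA blood, 1 mL aliquots, was preincubated at 37 °C for 15 min. About 300 µCi of the [¹¹C] tracer was added and samples were held for 0, 30 or 60 min. Samples were centrifuged, and the plasma was extracted with cold THF/ACN (30:70) and centrifuged again. The extract was analysed by RP-HPLC and by RP-TLC (40:60 H₂O:ACN) with phosphor imaging; n = 3.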

[13] = Biodistribution in tumor of nude mouse bearing human U87MG tumor at 197 +/- 16 uCi, iv after 30 mins; assay type: ADME, organism-based, Neoplasm; settings: in vivo, 0.5 h; in short: as §1
[14] = Biodistribution in tumor of nude mouse bearing human U87MG tumor at 197 +/- 16 uCi, iv after 60 mins; assay type: ADME, organism-based, Neoplasm; settings: in vivo, 1 h; in short: as §1
Kidney [15] = assay: Biodistribution in kidney of nude mouse bearing human 293/KDR tumor at 197 +/- 16 uCi, iv after 30 mins; assay type: ADME, organism-based; settings: in vivo, 0.5 h; in short: as §1
[16] = Metabolic stability in mouse liver microsome assessed as intact compound at 2 to 3 mCi after 15 mins by RP-HPLC; assay type: ADME; settings: liver microsomes, read-out: Stability; in short: as §2
Bone [17] = assay: Biodistribution in bone of nude mouse bearing human 293/KDR tumor at 197 +/- 16 uCi, iv after 30 mins; assay type: ADME, organism-based, Bone element; settings: in vivo, 0.5 h; in short: as §1
Blood [18] = assay: Biodistribution in blood of nude mouse bearing human U87MG tumor at 197 +/- 16 uCi, iv after 30 mins; assay type: ADME, organism-based; settings: in vivo, 0.5 h; in short: as §1
Blood [19] = assay: Metabolic stability in human blood assessed as residual radioactivity at 300 uCi after 30 mins by RP-HPLC; assay type: ADME, tissue-based; settings: 0.5 h; in short: as §3
Bone [20] = assay: Biodistribution in bone of nude mouse bearing human U87MG tumor at 197 +/- 16 uCi, iv after 30 mins; assay type: ADME, organism-based, Bone element; settings: in vivo, 0.5 h; in short: as §1
Muscle tissue [21] = assay: Biodistribution in muscle of nude mouse bearing human U87MG tumor at 197 +/- 16 uCi, iv after 60 mins; assay type: ADME, organism-based; settings: in vivo, 1 h; in short: as §1
Blood [22] = assay: Biodistribution in blood of nude mouse bearing human 293/KDR tumor at 197 +/- 16 uCi, iv after 60 mins; assay type: ADME, organism-based; settings: in vivo, 1 h; in short: as §1
[23] = Octanol-phosphate buffered saline partition coefficient, log D at pH 7.4; assay type: physicochemical
In short: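 About 200 µCi of the [¹¹C] tracer was taken up in 5 mL n-octanol and mixed with 1 mL phosphate buffer (pH 7.4, 100 mM), a 5:1 octanol:buffer ratio. The mixture was vortexed for 2 min, the phases were separated, and each phase was measured for radioactivity.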

Liver [24] = assay: Biodistribution in liver of nude mouse bearing human U87MG tumor at 197 +/- 16 uCi, iv after 30 mins; assay type: ADME, organism-based; settings: in vivo, 0.5 h; in short: as §1
Bone [25] = assay: Biodistribution in bone of nude mouse bearing human U87MG tumor at 197 +/- 16 uCi, iv after 60 mins; assay type: ADME, organism-based, Bone element; settings: in vivo, 1 h; in short: as §1
Zone of skin [26] = assay: Biodistribution in skin of nude mouse bearing human U87MG tumor at 197 +/- 16 uCi, iv after 60 mins; assay type: ADME, organism-based; settings: in vivo, 1 h; in short: as §1
Liver [27] = assay: Biodistribution in liver of nude mouse bearing human U87MG tumor at 197 +/- 16 uCi, iv after 60 mins; assay type: ADME, organism-based; settings: in vivo, 1 h; in short: as §1
[28] = Biodistribution in tumor of nude mouse bearing human 293/KDR tumor at 197 +/- 16 uCi, iv after 30 mins; assay type: ADME, organism-based, Neoplasm; settings: in vivo, 0.5 h; in short: as §1
Kidney [29] = assay: Biodistribution in kidney of nude mouse bearing human U87MG tumor at 197 +/- 16 uCi, iv after 30 mins; assay type: ADME, organism-based; settings: in vivo, 0.5 h; in short: as §1
Kidney [30] = assay: Biodistribution in kidney of nude mouse bearing human U87MG tumor at 197 +/- 16 uCi, iv after 60 mins; assay type: ADME, organism-based; settings: in vivo, 1 h; in short: as §1
[31] = Biodistribution in tumor of nude mouse bearing human 293/KDR tumor at 197 +/- 16 uCi, iv after 60 mins; assay type: ADME, organism-based, Neoplasm; settings: in vivo, 1 h; in short: as §1
[32] = Metabolic stability in mouse liver microsome assessed as intact compound at 2 to 3 mCi after 30 mins by RP-HPLC; assay type: ADME; settings: liver microsomes, read-out: Stability; in short: as §2
Blood [33] = assay: Biodistribution in blood of nude mouse bearing human 293/KDR tumor at 197 +/- 16 uCi, iv after 30 mins; assay type: ADME, organism-based; settings: in vivo, 0.5 h; in short: as §1
Bone [34] = assay: Biodistribution in bone of nude mouse bearing human 293/KDR tumor at 197 +/- 16 uCi, iv after 60 mins; assay type: ADME, organism-based, Bone element; settings: in vivo, 1 h; in short: as §1
[35] = target: Vascular endothelial growth factor receptor 3 (Homo sapiens, UniProt P35916); assay: Inhibition of VEGFR3 after 80 mins by radiometric protein kinase assay
In short: (§4)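 Radiometric [γ-33P]-ATP kinase assay with poly(Glu,Tyr) 4:1 substrate. Reaction run 80 min at 30 °C, stopped with 2% H3PO4 and washed with 0.9% NaCl. 33Pi incorporation counted by microplate scintillation. IC50 from 12 concentrations tested in triplicate, with Z'-factor used as plate control.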

[36] = target: Platelet-derived growth factor receptor alpha (Homo sapiens, UniProt P16234); assay: Inhibition of PDGFRalpha after 80 mins by radiometric protein kinase assay
In short: (§5)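 Radiometric [γ-33P]-ATP kinase assay with poly(Ala,Glu,Lys,Tyr) 6:2:5:1 substrate. Incubated 30 °C for 80 min, then stopped with 2% H3PO4 and washed with 0.9% NaCl. 33Pi incorporation read by scintillation counting. IC50 from 12 concentrations in triplicate; plate quality checked by Z'-factor.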

[37] = target: T1, Vascular endothelial growth factor receptor 2 (Homo sapiens, UniProt P35968); assay: Inhibition of VEGFR2 after 80 mins by radiometric protein kinase assay; in short: as §4
[38] = target: Platelet-derived growth factor receptor beta (Homo sapiens, UniProt P09619); assay: Inhibition of PDGFRbeta after 80 mins by radiometric protein kinase assay
[39] = target: Receptor tyrosine-protein kinase erbB-2 (Homo sapiens, UniProt P04626); assay: Inhibition of ERBB2 after 80 mins by radiometric protein kinase assay
In short: (§6)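 The substrate was Poly(Glu,Tyr)4:1. 12 concentrations were run in triplicate with 1% final DMSO, at 30 °C for 80 min. Reactions were stopped with 2% H₃PO₄, washed with 0.9% NaCl, and ³³P incorporation was read by scintillation counting.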

[40] = target: Vascular endothelial growth factor receptor 1 (Homo sapiens, UniProt P17948); assay: Inhibition of VEGFR1 after 80 mins by radiometric protein kinase assay; in short: as §4
[41] = target: Mast/stem cell growth factor receptor Kit (Homo sapiens, UniProt P10721); assay: Inhibition of KIT after 80 mins by radiometric protein kinase assay; in short: as §6
[42] = target: Insulin-like growth factor 1 receptor (Homo sapiens, UniProt P08069); assay: Inhibition of IGF1R after 80 mins by radiometric protein kinase assay; in short: as §4
Angiopoietin-1 receptor = Angiopoietin-1 receptor (Homo sapiens, UniProt Q02763); assay: Inhibition of TIE2 after 80 mins by radiometric protein kinase assay; in short: as §5
[43] = target: T1, Vascular endothelial growth factor receptor 2; settings: HEK293, 10 uM
[44] = target: T1, Vascular endothelial growth factor receptor 2; settings: HEK293, 20 uM

T1 sequence (P35968 whole entry): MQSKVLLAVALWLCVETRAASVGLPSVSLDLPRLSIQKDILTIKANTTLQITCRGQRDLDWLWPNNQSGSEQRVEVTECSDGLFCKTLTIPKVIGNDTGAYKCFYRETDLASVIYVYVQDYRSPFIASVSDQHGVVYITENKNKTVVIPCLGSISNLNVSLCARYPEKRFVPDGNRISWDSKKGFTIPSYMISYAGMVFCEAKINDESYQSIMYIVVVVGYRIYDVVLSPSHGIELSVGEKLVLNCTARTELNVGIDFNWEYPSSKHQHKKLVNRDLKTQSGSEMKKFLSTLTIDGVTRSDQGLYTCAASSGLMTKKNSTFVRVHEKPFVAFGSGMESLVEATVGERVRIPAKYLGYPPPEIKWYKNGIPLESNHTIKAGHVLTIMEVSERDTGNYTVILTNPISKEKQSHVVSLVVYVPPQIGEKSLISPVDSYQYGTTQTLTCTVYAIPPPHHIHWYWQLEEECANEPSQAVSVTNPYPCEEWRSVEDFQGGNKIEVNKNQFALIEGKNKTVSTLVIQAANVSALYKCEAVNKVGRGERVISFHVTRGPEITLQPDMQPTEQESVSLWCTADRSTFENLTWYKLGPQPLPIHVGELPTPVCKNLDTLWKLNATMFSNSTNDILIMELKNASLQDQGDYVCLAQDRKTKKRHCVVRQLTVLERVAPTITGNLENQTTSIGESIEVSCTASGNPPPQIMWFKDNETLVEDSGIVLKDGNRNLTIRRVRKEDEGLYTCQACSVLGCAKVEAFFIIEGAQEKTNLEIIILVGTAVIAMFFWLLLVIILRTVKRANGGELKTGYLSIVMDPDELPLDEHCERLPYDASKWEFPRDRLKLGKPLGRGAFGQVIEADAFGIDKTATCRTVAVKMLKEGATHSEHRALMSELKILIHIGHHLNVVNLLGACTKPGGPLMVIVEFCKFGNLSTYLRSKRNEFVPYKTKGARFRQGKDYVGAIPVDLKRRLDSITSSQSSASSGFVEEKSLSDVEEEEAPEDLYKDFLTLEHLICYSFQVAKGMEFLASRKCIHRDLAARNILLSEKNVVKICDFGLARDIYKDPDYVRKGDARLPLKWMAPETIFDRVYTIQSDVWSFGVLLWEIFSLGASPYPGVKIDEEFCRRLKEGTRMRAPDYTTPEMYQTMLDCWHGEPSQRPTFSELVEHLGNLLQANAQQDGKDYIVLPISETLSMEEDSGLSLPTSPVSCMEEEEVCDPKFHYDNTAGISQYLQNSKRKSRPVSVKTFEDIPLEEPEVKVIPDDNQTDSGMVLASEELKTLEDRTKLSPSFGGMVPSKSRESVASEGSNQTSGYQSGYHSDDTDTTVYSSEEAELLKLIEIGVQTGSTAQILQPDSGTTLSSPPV
Chain of Insulin-like growth factor 1 receptor (P08069 31-736 limits assumed): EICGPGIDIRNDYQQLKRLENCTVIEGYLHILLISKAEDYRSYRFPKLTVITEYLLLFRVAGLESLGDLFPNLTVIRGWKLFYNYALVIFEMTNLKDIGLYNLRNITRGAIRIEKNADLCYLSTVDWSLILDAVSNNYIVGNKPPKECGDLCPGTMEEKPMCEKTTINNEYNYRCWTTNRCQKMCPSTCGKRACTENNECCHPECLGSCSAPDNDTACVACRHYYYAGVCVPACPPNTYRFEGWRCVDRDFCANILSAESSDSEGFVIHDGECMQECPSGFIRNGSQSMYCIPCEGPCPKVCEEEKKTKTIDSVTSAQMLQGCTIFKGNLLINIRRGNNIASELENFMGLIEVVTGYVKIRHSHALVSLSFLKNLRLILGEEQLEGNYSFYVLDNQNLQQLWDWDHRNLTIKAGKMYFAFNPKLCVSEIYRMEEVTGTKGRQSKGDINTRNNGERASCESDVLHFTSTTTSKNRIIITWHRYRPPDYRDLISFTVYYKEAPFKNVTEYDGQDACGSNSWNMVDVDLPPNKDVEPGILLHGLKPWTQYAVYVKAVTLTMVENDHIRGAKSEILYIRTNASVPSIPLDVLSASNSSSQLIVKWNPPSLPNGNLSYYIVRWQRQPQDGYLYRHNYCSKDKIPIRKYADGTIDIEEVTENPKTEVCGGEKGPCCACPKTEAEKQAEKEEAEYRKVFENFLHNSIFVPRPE
Chain of Insulin-like growth factor 1 receptor (P08069 741-1367 limits assumed): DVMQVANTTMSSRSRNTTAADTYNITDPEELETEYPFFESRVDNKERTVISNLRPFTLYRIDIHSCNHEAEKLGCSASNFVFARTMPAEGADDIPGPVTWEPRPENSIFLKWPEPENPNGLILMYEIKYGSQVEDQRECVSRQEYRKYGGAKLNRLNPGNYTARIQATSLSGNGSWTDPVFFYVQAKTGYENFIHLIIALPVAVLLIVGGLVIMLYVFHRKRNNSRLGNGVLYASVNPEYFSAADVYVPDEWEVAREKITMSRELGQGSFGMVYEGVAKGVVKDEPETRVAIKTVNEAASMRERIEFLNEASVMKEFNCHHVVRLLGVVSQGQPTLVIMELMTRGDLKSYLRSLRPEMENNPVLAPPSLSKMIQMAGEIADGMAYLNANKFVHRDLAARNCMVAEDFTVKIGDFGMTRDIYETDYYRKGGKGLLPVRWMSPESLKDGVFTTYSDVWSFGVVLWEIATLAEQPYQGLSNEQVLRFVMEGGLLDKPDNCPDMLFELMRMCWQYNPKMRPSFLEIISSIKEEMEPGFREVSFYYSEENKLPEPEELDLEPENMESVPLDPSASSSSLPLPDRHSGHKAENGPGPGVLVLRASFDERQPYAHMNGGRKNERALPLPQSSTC
Chain of Vascular endothelial growth factor receptor 1 (P17948 whole entry): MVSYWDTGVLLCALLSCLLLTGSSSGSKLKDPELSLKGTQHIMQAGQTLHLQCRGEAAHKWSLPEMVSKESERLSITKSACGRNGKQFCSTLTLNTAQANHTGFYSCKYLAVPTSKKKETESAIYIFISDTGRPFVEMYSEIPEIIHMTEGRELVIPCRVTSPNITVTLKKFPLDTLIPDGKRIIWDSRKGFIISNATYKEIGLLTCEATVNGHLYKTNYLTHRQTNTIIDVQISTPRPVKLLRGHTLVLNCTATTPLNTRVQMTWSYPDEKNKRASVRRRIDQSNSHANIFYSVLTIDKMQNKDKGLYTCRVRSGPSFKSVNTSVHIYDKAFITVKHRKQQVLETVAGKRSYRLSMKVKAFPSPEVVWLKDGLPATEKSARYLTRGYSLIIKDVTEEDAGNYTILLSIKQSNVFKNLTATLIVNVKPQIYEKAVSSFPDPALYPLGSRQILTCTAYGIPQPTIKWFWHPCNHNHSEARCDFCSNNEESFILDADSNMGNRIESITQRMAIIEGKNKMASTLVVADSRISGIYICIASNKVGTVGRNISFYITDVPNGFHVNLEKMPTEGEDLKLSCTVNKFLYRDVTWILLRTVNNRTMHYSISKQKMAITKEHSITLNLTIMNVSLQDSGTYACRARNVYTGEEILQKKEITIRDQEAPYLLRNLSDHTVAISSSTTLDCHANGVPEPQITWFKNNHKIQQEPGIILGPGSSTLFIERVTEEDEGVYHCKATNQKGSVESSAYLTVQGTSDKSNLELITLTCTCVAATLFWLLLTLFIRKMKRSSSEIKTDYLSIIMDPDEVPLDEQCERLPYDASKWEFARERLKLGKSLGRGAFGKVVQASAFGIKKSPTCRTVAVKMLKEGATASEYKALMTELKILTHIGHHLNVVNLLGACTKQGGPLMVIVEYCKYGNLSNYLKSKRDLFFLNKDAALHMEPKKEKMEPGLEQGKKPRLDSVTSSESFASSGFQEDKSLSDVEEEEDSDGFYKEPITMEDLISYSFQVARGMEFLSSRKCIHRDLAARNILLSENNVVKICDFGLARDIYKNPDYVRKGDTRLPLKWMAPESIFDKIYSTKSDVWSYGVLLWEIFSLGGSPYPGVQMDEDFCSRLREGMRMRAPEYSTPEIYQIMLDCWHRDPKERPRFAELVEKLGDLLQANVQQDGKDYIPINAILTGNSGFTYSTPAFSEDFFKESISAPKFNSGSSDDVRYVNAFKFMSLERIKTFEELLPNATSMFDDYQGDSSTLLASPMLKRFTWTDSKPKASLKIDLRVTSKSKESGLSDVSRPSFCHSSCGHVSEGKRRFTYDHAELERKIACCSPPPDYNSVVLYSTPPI
Chain of Platelet-derived growth factor receptor alpha (P16234 whole entry): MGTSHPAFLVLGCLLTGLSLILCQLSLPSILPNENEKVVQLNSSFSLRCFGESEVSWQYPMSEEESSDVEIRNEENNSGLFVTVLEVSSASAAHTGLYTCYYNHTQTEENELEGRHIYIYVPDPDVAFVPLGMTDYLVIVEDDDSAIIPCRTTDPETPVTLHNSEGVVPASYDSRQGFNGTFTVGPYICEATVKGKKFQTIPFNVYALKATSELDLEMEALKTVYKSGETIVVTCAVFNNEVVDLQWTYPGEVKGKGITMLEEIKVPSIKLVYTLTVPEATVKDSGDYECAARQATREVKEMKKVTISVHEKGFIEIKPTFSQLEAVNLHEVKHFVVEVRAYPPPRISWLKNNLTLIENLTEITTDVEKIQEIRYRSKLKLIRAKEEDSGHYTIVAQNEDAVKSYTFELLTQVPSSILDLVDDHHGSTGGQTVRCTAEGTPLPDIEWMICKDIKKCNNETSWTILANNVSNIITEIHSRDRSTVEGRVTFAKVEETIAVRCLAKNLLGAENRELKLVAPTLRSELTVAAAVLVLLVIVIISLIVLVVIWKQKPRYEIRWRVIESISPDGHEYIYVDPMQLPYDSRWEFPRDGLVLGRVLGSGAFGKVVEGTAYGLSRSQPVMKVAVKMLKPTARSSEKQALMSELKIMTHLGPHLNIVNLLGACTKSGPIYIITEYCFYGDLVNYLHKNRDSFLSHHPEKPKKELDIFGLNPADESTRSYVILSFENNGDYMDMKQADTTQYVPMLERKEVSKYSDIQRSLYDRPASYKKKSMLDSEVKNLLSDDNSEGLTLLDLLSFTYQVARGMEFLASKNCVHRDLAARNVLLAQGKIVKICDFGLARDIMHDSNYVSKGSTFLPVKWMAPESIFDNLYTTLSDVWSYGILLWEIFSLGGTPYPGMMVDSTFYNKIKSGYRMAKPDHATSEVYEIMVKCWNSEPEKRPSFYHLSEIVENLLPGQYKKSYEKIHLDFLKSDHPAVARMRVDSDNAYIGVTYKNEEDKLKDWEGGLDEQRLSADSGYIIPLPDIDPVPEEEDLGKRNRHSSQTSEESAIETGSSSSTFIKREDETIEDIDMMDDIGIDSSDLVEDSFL

COc1cc(C2=C(c3c[nH]c4ccccc34)C(=O)NC2=O)cc(OC)c1O[11CH3]
Stability (Muscle tissue [1]): 0.17 % ID/g
Stability (Zone of skin [2]): 0.41 % ID/g
Stability (Liver [3]): 2.89 % ID/g
remaining at 0.75 h [4]: 16%
Stability (Blood [5]): 0.29 % ID/g
Stability (Kidney [6]): 0.8 % ID/g
Stability (Zone of skin [7]): 0.38 % ID/g
Stability (Muscle tissue [8]): 0.2 % ID/g
Stability (Zone of skin [9]): 0.14 % ID/g
Stability (Muscle tissue [10]): 0.08 % ID/g
Stability (Liver [11]): 2.95 % ID/g
Stability (Blood [12]): 62 % ID/g
Stability [13]: 0.33 % ID/g
Stability [14]: 0.17 % ID/g
Stability (Kidney [15]): 2.29 % ID/g
remaining at 0.25 h [16]: 40%
Stability (Bone [17]): 0.15 % ID/g
Stability (Blood [18]): 0.38 % ID/g
Stability (Blood [19]): 61 % ID/g
Stability (Bone [20]): 0.19 % ID/g
Stability (Muscle tissue [21]): 0.09 % ID/g
Stability (Blood [22]): 0.19 % ID/g
logD [23]: 1.99
Stability (Liver [24]): 2.64 % ID/g
Stability (Bone [25]): 0.11 % ID/g
Stability (Zone of skin [26]): 0.21 % ID/g
Stability (Liver [27]): 1.68 % ID/g
Stability [28]: 0.3 % ID/g
Stability (Kidney [29]): 2.24 % ID/g
Stability (Kidney [30]): 0.79 % ID/g
Stability [31]: 0.14 % ID/g
remaining at 0.5 h [32]: 25%
Stability (Blood [33]): 0.36 % ID/g
Stability (Bone [34]): 0.09 % ID/g

COc1cc(C2=C(c3c[nH]c4ccc(I)cc34)C(=O)NC2=O)cc(OC)c1OC
IC50 [35]: 0.0295 µM
IC50 [36]: 1.31 µM
IC50 [37]: 0.0249 µM
IC50 [38]: 0.858 µM
IC50 [39]: 15.2 µM
IC50 [40]: 0.0694 µM
IC50 [41]: 3.33 µM
IC50 [42]: 3.2 µM
IC50 (Angiopoietin-1 receptor): 3.96 µM

COc1cc(C2=C(c3c[nH]c4ccccc34)C(=O)NC2=O)cc(OC)c1OC [MALEIMIDE]
Stability [43]: 72 % ID/g
Stability [44]: 68 % ID/g

— ChEMBL document CHEMBL1158526, “Labeled 3-aryl-4-indolylmaleimide derivatives and their potential as angiogenic PET biomarkers” (Bioorg Med Chem, 2010)
